From PubChem
Compounds with a hit are over-represented: about 5.7% of the library has one in this group of screens.
Calb FLC = C. albicans growth modulation with fluconazole; 0.57% of 300,000 active; growth inhibition, % (test concentration not listed); C. albicans CaCi-2 (fluconazole-resistant clinical isolate) + fluconazole, Alamar Blue growth, 48 h;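 active = growth inhibition above about 58% in most replicates, limit read from the data, passing the limit was not always enough; inconclusive = exactly half the replicates above a set limit; inactive = most replicates below a set limit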;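 also: all wells also contain fluconazole at 8 µg/ml as a sub-toxic cotreatment; 0% = median of DMSO wells and 100% = median of geldanamycin control wells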
Mdm2 MdmX PPI = human Mdm2/MdmX binding inhibition. O15151+Q00987. SaOS-2 split-luciferase Mdm2/MdmX complementation, luminescence. inhibition, % at 8 µM. 3% of 330,000 active. AID 485346;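 active = inhibition of at least 50% at 8 µM in the primary screen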
Target sequence (O15151 whole entry, looked up): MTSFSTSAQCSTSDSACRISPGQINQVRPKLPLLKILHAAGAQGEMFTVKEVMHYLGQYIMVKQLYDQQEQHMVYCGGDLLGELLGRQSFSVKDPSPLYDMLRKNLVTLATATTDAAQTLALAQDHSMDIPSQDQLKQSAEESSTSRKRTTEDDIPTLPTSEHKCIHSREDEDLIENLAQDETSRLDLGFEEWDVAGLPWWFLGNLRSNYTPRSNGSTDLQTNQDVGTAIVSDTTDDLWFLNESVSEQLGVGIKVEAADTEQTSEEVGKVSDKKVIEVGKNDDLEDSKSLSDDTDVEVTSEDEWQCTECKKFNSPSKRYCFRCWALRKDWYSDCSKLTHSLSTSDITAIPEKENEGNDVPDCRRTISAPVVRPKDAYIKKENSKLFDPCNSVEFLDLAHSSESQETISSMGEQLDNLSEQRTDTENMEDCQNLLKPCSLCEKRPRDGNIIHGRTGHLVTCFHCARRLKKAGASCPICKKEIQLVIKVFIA
Target sequence (Q00987 whole entry, looked up): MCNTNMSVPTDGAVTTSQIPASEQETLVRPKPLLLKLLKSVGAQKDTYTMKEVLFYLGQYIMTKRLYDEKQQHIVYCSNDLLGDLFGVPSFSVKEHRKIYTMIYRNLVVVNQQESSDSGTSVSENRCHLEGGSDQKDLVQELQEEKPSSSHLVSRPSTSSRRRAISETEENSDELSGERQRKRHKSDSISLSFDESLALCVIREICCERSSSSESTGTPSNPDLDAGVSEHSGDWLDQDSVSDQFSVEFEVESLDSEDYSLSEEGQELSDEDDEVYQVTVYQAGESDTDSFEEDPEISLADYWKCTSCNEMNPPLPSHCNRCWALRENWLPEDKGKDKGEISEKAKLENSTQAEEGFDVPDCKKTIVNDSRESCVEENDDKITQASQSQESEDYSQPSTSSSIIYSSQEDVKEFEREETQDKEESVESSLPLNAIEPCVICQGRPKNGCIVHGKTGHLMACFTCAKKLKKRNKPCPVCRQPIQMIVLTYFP
Beta cell apopt = blocks beta cell apoptosis. protection from apoptosis, % (test concentration not listed). AID 435005. 0.8% of 300,000 active. INS-1E cytokine-induced death, ATP luminescence, 48 h; percent of positive-control rescue, neutral wells zero;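 active = Every replicate reaches about 75%, or at least half do and their mean reaches it too, limit read from the data; inconclusive = At least half of replicates reach the limit but their mean does not; inactive = Under half of replicates reach the limit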;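 also: 0% = cytokine-treated negative control wells and 100% = positive control rescue; higher means more ATP so stronger rescue from cytokine killing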
CSC inhib = blocks cancer stem cells | inhibition, % at 7.5 µM | cancer stem cell-like cells viability, luminescence | AID 2717 | 1.1% of 300,000 active; in the data active = inhibition above about 75%; inconclusive = no clear call, values can overlap the other calls; tested in HMLE shEcad cells
T cruzi repl = T. cruzi replication inhibition | T. cruzi beta-gal in NIH3T3, luminescence, 90 h | inhibition, % (concentration not given with the values) | 1.4% of 300,000 active | AID 1885;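 active = mean inhibition across valid replicates above about 55%, limit read from the data; inconclusive = mean below that limit but half or more replicates reach it; inactive = mean below it, under half of replicates reach it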;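 also: signal also drops with host cell toxicity which is not excluded here; 0% = plate median of DMSO wells and 100% = zero luminescence signal; higher percent means less beta-gal luminescence so fewer parasites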
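System – NIH/3T3 host cells with β-galactosidase reporter T. cruzi · Doses – single 50 nL compound addition per well in DMSO · Reagent – 5000 T. cruzi trypomastigotes/well · Medium – Low-serum DMEM with 2% FBS · Timing – ≥90 h infection period, 3 h prior cell attachment · Evaluation – parasite load inhibition, % · Technique – GalScreen luminescence, 60 min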
SKKanGAS inh = SKKanGAS growth inhibition; 1.3% of 300,000 active; inhibition, % at 7.5 µM; S. pyogenes SKKanGAS, kanamycin growth, BacTiter-Glo, 6 h;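 active = mean replicate score, as percent of positive control median, at least 50; inconclusive = mean below 50 but one replicate at or above 50; inactive = mean and every replicate below 50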;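 also: strain carries kanamycin resistance gene driven by streptokinase promoter and grows in 40 µg/ml kanamycin; loss of luminescence reflects streptokinase promoter inhibition or plain growth inhibition; 0% = median of DMSO wells and 100% = positive control at its reference dose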
Numbers without * were called inactive; u = inconclusive; x = not tested or not shown.

SMILES | Calb FLC | Mdm2 MdmX PPI | Beta cell apopt | CSC inhib | T cruzi repl | SKKanGAS inh
CCN1CCN(Cc2cccc(Oc3ccccc3)c2)CC1 | 7 | -32 | 8 | 43 | 59* | -9
COc1cccc(C2c3c(C)nn(-c4ccc([N+](=O)[O-])cc4)c3N=C3C(=O)Nc4ccccc4N32)c1 (configuration not stated) | 45 | 41 | 25 | 12 | 63* | 12
Cc1ccc(-c2nc3ccccc3o2)cc1NC(=S)NC(=O)c1cccs1 | 6 | 22 | 0 | -4 | 5 | -11
O=C1C2C(C(=O)N1c1ccccc1)N1CCCN1C2c1ccccc1 (configuration not stated) | 10 | 0 | x | -4 | 3 | -5
CCOC(=O)/C(=C\c1ccc(OC(F)F)cc1)C1=Nn2c(nnc2-c2ccc(Cl)cc2)SC1 | u | x | 131* | 100* | 39 | -20
O=C(O)/C(=C\c1cccs1)c1ccccc1 | 18 | 6 | -2 | -7 | -6 | 1
COc1ccc(Br)cc1CN(C)CC(=O)NCc1ccc(F)cc1 | 16 | 21 | 98* | 12 | 3 | 3
CCc1ccc(N=C2NC(=O)CS2)cc1 | 5 | 15 | 2 | -12 | 7 | -4
Cc1nc2ccc(C(=O)N/N=C/c3cc([N+](=O)[O-])ccc3O)cc2[nH]1 | 1 | 0 | 2 | x | -6 | -9
O=C(C[n+]1ccccc1)N/N=C/c1cc(Br)cc(Br)c1O | 14 | 21 | -18 | 15 | -12 | 102*
CN(Cc1nccn1C)C(=O)c1ccc2nc(Cc3ccccc3F)oc2c1 | 16 | -26 | -6 | -11 | -11 | -5
Cc1ccsc1CN(C)CC(=O)Nc1cccc(S(=O)(=O)N(C)c2ccccc2)c1 | x | 7 | x | x | x | x
COc1cc(CNCc2cc(OC)ccc2OC)cc(OC)c1 | -2 | -14 | x | 2 | 13 | -2
CCc1c(C2(O)CCCCC2)[nH]c2cc(C(F)(F)F)ccc12 | -3 | 45 | 109* | 130* | 11 | 34
O=c1c2cc(-c3ccccc3)sc2nc2n1CCC2 | -17 | -60 | -1 | -2 | -12 | 50*
COCCn1c(C2CCCCC2)nc2sc3ccccc3c(=O)c2c1=O | -19 | 13 | 12 | 70 | 55* | 19
CCCCCN=Cc1c(C)[nH]n(-c2nc3ccccc3s2)c1=O | 5 | 27 | 90* | -18 | 8 | 13
COC(=O)c1cc2c(ccn2-c2ccc(F)cc2)n1Cc1ccc(OC(C)=O)cc1 | 8 | 31 | 1 | -7 | 58* | 12
CC(=O)NC(Cc1ccc(C)cc1)C(=O)NC1CCN(C(=O)NCc2ccccc2)CC1 (configuration not stated) | 0 | -8 | x | x | -7 | 1
COc1ccc(CC(=O)Nc2ccc(OC)nc2)cc1 | 2 | -34 | 0 | 0 | 0 | 3
Cc1cc(NC(=O)Nc2ccc(Cl)c(Cl)c2)no1 | -26 | 0 | -1 | 24 | 30 | -3
COc1ccc(NC(=O)c2cccc([N+](=O)[O-])c2)cc1 | -8 | -22 | 3 | -10 | 5 | 6
COc1ccc(NC(=S)Nc2ccc(C)c(S(=O)(=O)N3CCCCC3)c2)cc1 | 0 | 25 | 6 | 11 | -5 | 24
O=C(c1ccccc1)c1ccc(NCCCn2ccnc2)c([N+](=O)[O-])c1 | 31 | 19 | 1 | 37 | 56* | -4
N#Cc1cnn(-c2nc(SCc3ccccc3)nc3sc4c(c23)CCCC4)c1N | -4 | 24 | -4 | -3 | 60* | 17
SMILES | Calb FLC | Mdm2 MdmX PPI | Beta cell apopt | CSC inhib | T cruzi repl | SKKanGAS inh
Cc1cccc(CN2CCN(C(c3ccccc3)c3ccc(Cl)cc3)CC2)c1 (configuration not stated) | x | 30 | 61 | 86* | 18 | 17
COC(=O)c1ccc(C(=O)OC)c(NC(=O)CSc2cccc[n+]2[O-])c1 | 113* | -18 | 13 | x | 17 | -4
COc1ccc(C(=O)OC(C)C(=O)NC2CCCc3ccccc32)cc1OC (configuration not stated) | x | -22 | x | x | x | x
COc1ccc(NC(=O)c2ccc([N+](=O)[O-])cc2[N+](=O)[O-])c(OC)c1 | 43 | -20 | -4 | -9 | 61* | 2
CCOc1ccc(CCNC(=O)CCNC(=O)c2ccco2)cc1OCC | 33 | 19 | -1 | -10 | -1 | -1
CCC(CO)[n+]1c(C)cc(/C=C2\Sc3ccccc3N2Cc2ccccc2)cc1C (configuration not stated) | x | x | 105* | 26 | x | x
CC(=O)c1cccc(NC(=O)CSc2ccc(-c3ccccn3)nn2)c1 | 2 | 37 | 3 | 3 | -10 | -1
CN1CCN(c2ccc(C(=O)c3ccccc3)cc2[N+](=O)[O-])CC1 | 10 | 10 | -6 | 83* | 56* | -5
O=[N+]([O-])c1ccc(CN2CCN(Cc3c[nH]c4ccccc34)CC2)cc1 | -21 | -3 | 3 | -16 | 56* | x
CCN(CC)c1ccc(/C=N/NC(=O)c2ccoc2C)c(O)c1 | -2 | 39 | 101* | 43 | 57* | 30
Cn1cc(C(=O)N2CCCC(Nc3ccc(F)cc3)C2)c2ccccc21 (configuration not stated) | 23 | 18 | 8 | 20 | 17 | 6
Cc1cccc(-c2ccc3ncnc(NCc4cccnc4)c3c2)c1 | x | -7 | -13 | 4 | x | x
Clc1ccc(-c2csc(N3CCCCCC3)n2)cc1 | -6 | -7 | 8 | 14 | 0 | 54*
CCn1c(=S)[nH]c2scc(-c3cccs3)c2c1=O | 80* | x | x | x | -3 | 29
Cc1cccc(-n2c(SCC(=O)N3CCC(C(=O)O)CC3)nc3ccccc3c2=O)c1C | -5 | -12 | -8 | -18 | 6 | 3
CCN(c1ccccc1)S(=O)(=O)c1ccc(Oc2ccccc2C(C)=O)nc1 | x | 8 | 1 | -10 | x | x
CC(=O)Nc1ccc(-c2csc(NC(=O)Cc3ccccc3F)n2)cc1 | 0 | -9 | -4 | 90* | -14 | 3
CCOC(=O)c1cnc(-n2nc(C)cc2C)nc1NNc1nc(C)cc(C)n1 | 4 | 4 | 3 | 7 | -12 | 80*
CCOc1c(OC(C)=O)ccc(/C=C/c2ccc3cccc(OC(C)=O)c3n2)c1[N+](=O)[O-] | 50 | -45 | 8 | -6 | -8 | 85*
CCN1CCN(c2ccc(NC(=O)c3ccc([N+](=O)[O-])o3)cc2Cl)CC1 | u | x | x | x | 91* | 25
COc1ccc(S(=O)(=O)N2CCN(c3cnccn3)CC2)cc1OC | x | 4 | -9 | -10 | x | x
S=C(Nc1ccc(Oc2ccccc2)cc1)N(CCCN1CCOCC1)Cc1ccccn1 | -14 | -6 | -4 | -14 | 6 | -1
O=C(/C=C/c1cccc(Cl)c1)NNC(=O)c1ccncc1 | x | 21 | -3 | 15 | x | x
Cn1c2ccccc2c2cc([N+](=O)[O-])ccc21 | 18 | 18 | -1 | 3 | 12 | -6
